Tested on: Fibroblast
Test: Multiplex assay against human fibroblast
Type: toxicity, cell-based
Procedure, shortened: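 Phenotypes for tubulin, mitochondrial mass and membrane permeability are expressed as per cents of healthy-nucleus cells. Cells were stained live at seeding with Hoechst33342, BioTracker Green Microtubule Cytoskeleton Dye, MitoTracker Red and Annexin V Alexa Fluor 680, then imaged after compound addition on a CQ1 microscope at 37°C and 5% CO2. Machine-learning gating in CellPathfinder separated Hoechst high-intensity objects from normal cells, divided normal cells by nuclear state (healthy, pyknosed, fragmented) and divided pyknosed cells into mitotic or apoptotic.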

[1] = 12 h, 1 µM, compound concentration 1 uM, replicate 1
[2] = 12 h, 1 µM, compound concentration 1 uM, replicate 2
[3] = 12 h, 10 µM, compound concentration 10 uM, replicate 1
[4] = 12 h, 10 µM, compound concentration 10 uM, replicate 2
[5] = 24 h, 1 µM, compound concentration 1 uM, replicate 1
[6] = 24 h, 1 µM, compound concentration 1 uM, replicate 2
[7] = 24 h, 10 µM, compound concentration 10 uM, replicate 1
[8] = 24 h, 10 µM, compound concentration 10 uM, replicate 2
[9] = 48 h, 1 µM, compound concentration 1 uM, replicate 1
[10] = 48 h, 1 µM, compound concentration 1 uM, replicate 2
[11] = 48 h, 10 µM, compound concentration 10 uM, replicate 1
[12] = 48 h, 10 µM, compound concentration 10 uM, replicate 2

C[C@@H](Oc1cc(-n2cnc3ccc(CN4CCN(C)CC4)cc32)sc1C(N)=O)c1ccccc1C(F)(F)F [GSK-461364]
Population Apoptotic (%) [1]: 75%
Population Fragmented Nuclei (%) [1]: 30%
Population Healthy Nuclei (%) [1]: 36%
Population Hoechst High Intensity Objects (%) [1]: 14%
Population Membrane Permeable-Phenotype (%) [1]: 34%
Population Mitochondria Different-Phenotype (%) [1]: 11%
Population Mitotic Cells (%) [1]: 25%
Population Normal (%) [1]: 85%
Population Pyknosed Nuclei (%) [1]: 33%
Population Tubulin-Different-Phenotype (%) [1]: 69%
Population Apoptotic (%) [2]: 12%
Population Fragmented Nuclei (%) [2]: 12%
Population Healthy Nuclei (%) [2]: 71%
Population Hoechst High Intensity Objects (%) [2]: 4%
Population Membrane Permeable-Phenotype (%) [2]: 12%
Population Mitochondria Different-Phenotype (%) [2]: 35%
Population Mitotic Cells (%) [2]: 87%
Population Normal (%) [2]: 95%
Population Pyknosed Nuclei (%) [2]: 16%
Population Tubulin-Different-Phenotype (%) [2]: 30%
Population Apoptotic (%) [3]: 78%
Population Fragmented Nuclei (%) [3]: 29%
Population Healthy Nuclei (%) [3]: 40%
Population Hoechst High Intensity Objects (%) [3]: 25%
Population Membrane Permeable-Phenotype (%) [3]: 21%
Population Mitochondria Different-Phenotype (%) [3]: 47%
Population Mitotic Cells (%) [3]: 21%
Population Normal (%) [3]: 74%
Population Pyknosed Nuclei (%) [3]: 30%
Population Tubulin-Different-Phenotype (%) [3]: 90%
Population Apoptotic (%) [4]: 40%
Population Fragmented Nuclei (%) [4]: 13%
Population Healthy Nuclei (%) [4]: 55%
Population Hoechst High Intensity Objects (%) [4]: 9%
Population Membrane Permeable-Phenotype (%) [4]: 71%
Population Mitochondria Different-Phenotype (%) [4]: 100%
Population Mitotic Cells (%) [4]: 59%
Population Normal (%) [4]: 90%
Population Pyknosed Nuclei (%) [4]: 31%
Population Tubulin-Different-Phenotype (%) [4]: 100%
Population Apoptotic (%) [5]: 70%
Population Fragmented Nuclei (%) [5]: 31%
Population Healthy Nuclei (%) [5]: 44%
Population Hoechst High Intensity Objects (%) [5]: 17%
Population Membrane Permeable-Phenotype (%) [5]: 12%
Population Mitochondria Different-Phenotype (%) [5]: 25%
Population Mitotic Cells (%) [5]: 29%
Population Normal (%) [5]: 82%
Population Pyknosed Nuclei (%) [5]: 24%
Population Tubulin-Different-Phenotype (%) [5]: 80%
Population Apoptotic (%) [6]: 50%
Population Fragmented Nuclei (%) [6]: 14%
Population Healthy Nuclei (%) [6]: 68%
Population Hoechst High Intensity Objects (%) [6]: 4%
Population Membrane Permeable-Phenotype (%) [6]: 18%
Population Mitochondria Different-Phenotype (%) [6]: 35%
Population Mitotic Cells (%) [6]: 50%
Population Normal (%) [6]: 95%
Population Pyknosed Nuclei (%) [6]: 17%
Population Tubulin-Different-Phenotype (%) [6]: 28%
Population Apoptotic (%) [7]: 60%
Population Fragmented Nuclei (%) [7]: 35%
Population Healthy Nuclei (%) [7]: 42%
Population Hoechst High Intensity Objects (%) [7]: 43%
Population Membrane Permeable-Phenotype (%) [7]: 35%
Population Mitochondria Different-Phenotype (%) [7]: 54%
Population Mitotic Cells (%) [7]: 40%
Population Normal (%) [7]: 56%
Population Pyknosed Nuclei (%) [7]: 22%
Population Tubulin-Different-Phenotype (%) [7]: 78%
Population Apoptotic (%) [8]: 82%
Population Fragmented Nuclei (%) [8]: 10%
Population Healthy Nuclei (%) [8]: 47%
Population Hoechst High Intensity Objects (%) [8]: 6%
Population Membrane Permeable-Phenotype (%) [8]: 90%
Population Mitochondria Different-Phenotype (%) [8]: 100%
Population Mitotic Cells (%) [8]: 17%
Population Normal (%) [8]: 93%
Population Pyknosed Nuclei (%) [8]: 41%
Population Tubulin-Different-Phenotype (%) [8]: 100%
Population Apoptotic (%) [9]: 70%
Population Fragmented Nuclei (%) [9]: 42%
Population Healthy Nuclei (%) [9]: 44%
Population Hoechst High Intensity Objects (%) [9]: 21%
Population Membrane Permeable-Phenotype (%) [9]: 20%
Population Mitochondria Different-Phenotype (%) [9]: 8%
Population Mitotic Cells (%) [9]: 30%
Population Normal (%) [9]: 78%
Population Pyknosed Nuclei (%) [9]: 13%
Population Tubulin-Different-Phenotype (%) [9]: 76%
Population Apoptotic (%) [10]: 25%
Population Fragmented Nuclei (%) [10]: 31%
Population Healthy Nuclei (%) [10]: 62%
Population Hoechst High Intensity Objects (%) [10]: 12%
Population Membrane Permeable-Phenotype (%) [10]: 18%
Population Mitochondria Different-Phenotype (%) [10]: 11%
Population Mitotic Cells (%) [10]: 75%
Population Normal (%) [10]: 87%
Population Pyknosed Nuclei (%) [10]: 5%
Population Tubulin-Different-Phenotype (%) [10]: 34%
Population Apoptotic (%) [11]: 90%
Population Fragmented Nuclei (%) [11]: 52%
Population Healthy Nuclei (%) [11]: 31%
Population Hoechst High Intensity Objects (%) [11]: 45%
Population Membrane Permeable-Phenotype (%) [11]: 22%
Population Mitochondria Different-Phenotype (%) [11]: 45%
Population Mitotic Cells (%) [11]: 9%
Population Normal (%) [11]: 54%
Population Pyknosed Nuclei (%) [11]: 15%
Population Tubulin-Different-Phenotype (%) [11]: 68%
Population Apoptotic (%) [12]: 75%
Population Fragmented Nuclei (%) [12]: 39%
Population Healthy Nuclei (%) [12]: 58%
Population Hoechst High Intensity Objects (%) [12]: 38%
Population Membrane Permeable-Phenotype (%) [12]: 5%
Population Mitochondria Different-Phenotype (%) [12]: 27%
Population Mitotic Cells (%) [12]: 25%
Population Normal (%) [12]: 61%
Population Pyknosed Nuclei (%) [12]: 2%
Population Tubulin-Different-Phenotype (%) [12]: 84%

Reference: ChEMBL document CHEMBL4689842, “EUbOPEN Chemogenomics Library wave 1” (2021)
